Key:
[1] = target: Delta-type opioid receptor (Mus musculus, UniProt P32300); test: Tested for electrically induced smooth muscle contractions from mouse vas deferens expressed in delta opioid receptors; type: functional
Method in brief: (§1)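 Electrically stimulated contractions of male Hartley guinea pig ileum longitudinal muscle–myenteric plexus (1 g tension, 0.4-ms pulses) or male ICR mouse vas deferens (0.5 g, 2.0-ms pulses, Mg-free Krebs). Baths at 37 °C, oxygenated Krebs, 0.1 Hz, supramaximal voltage. Agonist left 3 min. Percent inhibition of twitch height, IC50 from Hill fit, ≥4 tissues.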

Mu-type opioid receptor [2] = target: Mu-type opioid receptor (Cavia porcellus, UniProt P97266); test: Tested for electrically induced smooth muscle contractions from guinea pig ileum expressed in mu opioid receptors; type: functional, tissue-based; method in brief: as §1
Mu-type opioid receptor (Cavia porcellus, UniProt P97266), sequence (P97266 whole entry): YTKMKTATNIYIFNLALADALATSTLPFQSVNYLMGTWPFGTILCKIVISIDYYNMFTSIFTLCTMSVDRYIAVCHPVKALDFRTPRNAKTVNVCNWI

[3] = target: Delta-type opioid receptor (Homo sapiens, UniProt P41143); test: Binding affinity was measured against cloned human Opioid receptor delta 1 (wild-type,Wt)
Delta-type opioid receptor (Homo sapiens, UniProt P41143), sequence (P41143 whole entry): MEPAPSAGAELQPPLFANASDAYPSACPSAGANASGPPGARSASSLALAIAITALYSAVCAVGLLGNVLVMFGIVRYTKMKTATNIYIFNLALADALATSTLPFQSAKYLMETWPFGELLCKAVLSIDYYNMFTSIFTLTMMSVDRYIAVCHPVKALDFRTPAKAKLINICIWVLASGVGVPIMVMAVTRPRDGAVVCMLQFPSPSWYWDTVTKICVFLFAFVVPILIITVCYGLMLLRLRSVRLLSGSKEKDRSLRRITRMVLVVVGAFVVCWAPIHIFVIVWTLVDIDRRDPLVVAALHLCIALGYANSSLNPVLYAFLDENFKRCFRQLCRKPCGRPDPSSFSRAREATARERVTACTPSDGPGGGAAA

Mu-type opioid receptor [4] = target: Mu-type opioid receptor (Rattus norvegicus, UniProt P33535); test: Binding affinity was measured against Opioid receptor mu 1 using [3H]-DAMGO as radioligand.
Mu-type opioid receptor (Rattus norvegicus, UniProt P33535), sequence (P33535 whole entry): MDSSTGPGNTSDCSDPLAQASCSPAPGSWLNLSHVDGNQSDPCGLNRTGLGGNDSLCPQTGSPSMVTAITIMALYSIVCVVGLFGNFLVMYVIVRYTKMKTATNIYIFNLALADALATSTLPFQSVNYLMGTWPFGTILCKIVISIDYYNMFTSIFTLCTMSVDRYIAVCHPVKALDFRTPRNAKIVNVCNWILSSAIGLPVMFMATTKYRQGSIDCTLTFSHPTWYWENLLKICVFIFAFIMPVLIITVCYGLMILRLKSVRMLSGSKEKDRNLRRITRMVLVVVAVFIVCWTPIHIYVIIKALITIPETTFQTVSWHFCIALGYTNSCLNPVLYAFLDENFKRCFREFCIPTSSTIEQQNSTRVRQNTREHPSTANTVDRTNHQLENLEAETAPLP

[5] = target: Delta-type opioid receptor (Rattus norvegicus, UniProt P33533); test: Binding affinity was measured against Opioid receptor delta 1 using [3H]p-Cl-DPDPE as radioligand.
Delta-type opioid receptor (Rattus norvegicus, UniProt P33533), sequence (P33533 whole entry): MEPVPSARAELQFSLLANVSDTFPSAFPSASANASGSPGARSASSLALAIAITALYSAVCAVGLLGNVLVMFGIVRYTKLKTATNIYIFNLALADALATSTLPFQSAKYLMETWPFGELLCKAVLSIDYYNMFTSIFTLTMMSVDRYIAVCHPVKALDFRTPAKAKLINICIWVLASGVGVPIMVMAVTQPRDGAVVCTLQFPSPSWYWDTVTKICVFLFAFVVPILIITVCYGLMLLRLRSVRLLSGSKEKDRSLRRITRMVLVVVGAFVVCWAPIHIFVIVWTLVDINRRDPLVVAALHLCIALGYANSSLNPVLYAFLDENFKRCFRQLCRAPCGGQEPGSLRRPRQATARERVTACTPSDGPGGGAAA

[6] = target: Opioid receptors; mu & delta (Homo sapiens) (UniProt P41143+P35372); test: It is the ratio of EC50(mu receptor) to that of EC50 for(delta receptor); type: functional
Opioid receptors; mu & delta (Homo sapiens), sequence (P35372 whole entry, looked up): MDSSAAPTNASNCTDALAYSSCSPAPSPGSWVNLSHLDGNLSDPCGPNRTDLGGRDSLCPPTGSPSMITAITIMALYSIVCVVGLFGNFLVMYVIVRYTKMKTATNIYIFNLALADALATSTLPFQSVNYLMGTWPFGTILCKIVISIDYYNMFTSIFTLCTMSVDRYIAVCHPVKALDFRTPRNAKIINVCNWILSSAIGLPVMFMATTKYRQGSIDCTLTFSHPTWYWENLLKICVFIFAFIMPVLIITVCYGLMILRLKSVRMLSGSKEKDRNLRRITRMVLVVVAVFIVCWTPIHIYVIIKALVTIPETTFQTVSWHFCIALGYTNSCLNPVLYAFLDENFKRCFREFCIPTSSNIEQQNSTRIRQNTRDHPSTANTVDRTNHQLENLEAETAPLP
Opioid receptors; mu & delta (Homo sapiens), sequence (P41143 whole entry, looked up): as the sequence (P41143 whole entry) above

[7] = target: Mu-type opioid receptor (Cavia porcellus) (UniProt P97266); test: Tested for electrically induced smooth muscle contractions from guinea pig ileum expressed in mu opioid receptors at 60 uM; type: functional, tissue-based
Mu-type opioid receptor (Cavia porcellus), sequence (P97266 whole entry): as the sequence (P97266 whole entry) above

Cavia porcellus = species on record: Cavia porcellus; test: mu-opioid receptor antagonistic activity was measured in guinea pig ileum.; type: functional

Delta-type opioid receptor (Mus musculus, UniProt P32300), sequence (P32300 whole entry): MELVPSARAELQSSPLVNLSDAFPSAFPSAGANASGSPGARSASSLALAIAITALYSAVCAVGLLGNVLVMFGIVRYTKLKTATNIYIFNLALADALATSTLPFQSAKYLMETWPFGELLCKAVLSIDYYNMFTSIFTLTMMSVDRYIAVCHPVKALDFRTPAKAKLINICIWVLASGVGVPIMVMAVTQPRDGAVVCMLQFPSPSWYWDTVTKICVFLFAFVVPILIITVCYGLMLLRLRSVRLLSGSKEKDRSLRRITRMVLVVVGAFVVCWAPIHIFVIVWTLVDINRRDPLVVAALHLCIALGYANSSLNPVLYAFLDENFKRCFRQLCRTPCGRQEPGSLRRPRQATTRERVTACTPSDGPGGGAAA

Row | Structure (SMILES) | EC50 [1] [nM] | EC50 (Mu-type opioid receptor [2]) [nM] | IC50 (Mu-type opioid receptor [4]) [nM] | IC50 [5] [nM] | also measured
1 | CC(C)(C)c1ccc(C(c2cccc(O)c2)N2CCN(Cc3ccccc3)CC2)cc1 (single isomer, unassigned; (+)) | 210 | 3000 |  |  | 
2 | CC(C)(C)c1ccc(C(c2cccc(O)c2)N2CCN(Cc3ccccc3)CC2)cc1 (stereo in doubt) | 85 | 39000 |  |  | IC50 [3]: 5.51 nM
3 | COc1cccc(C(c2ccc(C(C)(C)C)cc2)N2CCN(Cc3ccccc3)CC2)c1 (centres undefined) |  |  | > 8000 | 1800 | 
4 | CC(C)(C)c1ccc(C(c2cccc(O)c2)N2CCN(Cc3ccccc3)CC2)cc1 (single isomer, unassigned; (-)) | 360 | 7600 |  |  | 
5 | Oc1cccc(C(c2ccc(-c3ccccc3)cc2)N2CCN(Cc3ccccc3)CC2)c1 (centres undefined) |  |  | 27000 | 31 | 
6 | Oc1cccc(CN2CCN(Cc3ccccc3)CC2)c1 |  |  |  | 6400 | 
7 | C=CCN1C[C@H](C)N([C@H](c2ccc(C(=O)N(CC)CC)cc2)c2cccc(O)c2)C[C@H]1C |  |  |  | 0.31 | 
8 | Cc1cc(O)cc(C)c1[C@@H](C)[C@H](N)C(=O)N[C@H]1C(=O)NCC(=O)N[C@@H](Cc2ccccc2)C(=O)N[C@@H](C(=O)O)C(C)(C)SSC1(C)C | 1.8 |  | 4300 | 5 | Selectivity [6]: > 33000; inhibition [7]: 0%; IC50 (Cavia porcellus): 5000 nM
9 | C=CCN1C[C@H](C)N([C@H](c2ccc(C(=O)N(CC)CC)cc2)c2cccc(OC)c2)C[C@H]1C [SNC-80] |  |  | 2500 |  | 
10 | CC(C)CC(c1cccc(O)c1)N1CCN(Cc2ccccc2)CC1 (centres undefined) |  |  | 2100 | 420 | 
11 | Oc1cccc(C(c2ccccc2)N2CCN(Cc3ccccc3)CC2)c1 (centres undefined) | 174 | 1250 | 500 | 34 | Selectivity [6]: 7.1
12 | CC(c1cccc(O)c1)N1CCN(Cc2ccccc2)CC1 (centres undefined) |  |  | 780 | 610 | 

Reference: ChEMBL document CHEMBL1131191, “De novo design, synthesis, and biological activities of high-affinity and selective non-peptide agonists of the delta-opioid receptor” (J Med Chem, 1998)
